# Assay results reported in PubChem BioAssay.
# The source made the active and inactive calls.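 The calls were made as follows, unless noted: active = calcium signal rise more than 3 SD above the low-dose agonist control mean, in both duplicate plates and the primary screen; inactive = the rest.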
# Test system: not listed separately
# Assay: nonspecific potentiation of DAMGO calcium response – cell-based, HEK293 mu-opioid receptor line, counter-screen for TRPC4 allosteric potentiator project, confirmation (AID 449724);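 also: HEK293 cells carrying mu-opioid receptor only with no TRPC4 channel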
# Conditions: HEK293 mu-opioid receptor cells, Fluo-4 calcium flux, at 10 µM, compound added before EC20 DAMGO stimulus; hits give high values
row,Compound,outcome
1,CCCNc1nc2ccccc2n2c(C)nnc12,inactive
2,CC(C)NS(=O)(=O)c1ccc(NC(=O)C(C)Oc2ccc(C(=O)c3ccccc3)cc2)cc1 (stereo not drawn),inactive
3,O=C1C=CC(=O)N1CCNc1ncc(C(F)(F)F)cc1Cl,inactive
4,CCN1CCN(c2ccc(S(=O)(=O)N3CCCCC3)cc2NC(=O)c2cccc(F)c2)CC1,inactive
5,CCn1c2ccc(F)cc2c2nnc(NN)nc21,inactive
6,CCCN1Cc2cccc(C(=O)N3CCN(c4cc(Cl)ccc4C)CC3)c2C1=O,inactive
7,Cc1ccc2c(c1)C1CN(C)CCC1N2C(=S)NC(=O)c1ccc(Br)cc1 (stereo not drawn),inactive
8,CCCCN(CC)CCCNC(=O)c1cc2cc3ccc(C)cc3nc2o1,inactive
9,COc1cc(NC(=O)CSc2ncnc3sc4c(c23)CCC(C)C4)c(C(=O)O)cc1OC (stereo not drawn),inactive
10,CN(CCCNC(=O)CCCOc1cc(=O)n(C)c2ccccc12)Cc1ccccc1,inactive
11,O=S(=O)(NCC1NCCc2ccccc21)c1ccccc1 (stereo not drawn),inactive
12,Cc1cc(C)c2c(=O)n(CC(=O)Nc3cccc(Cl)c3C)sc2n1,inactive
13,O=C(Nc1ccnn1C1CCN(Cc2cc3ccccc3[nH]2)CC1)C1CCOC1 (stereo not drawn),inactive
14,CC(Oc1ccc(Cl)cc1Cl)C(=O)N(C)c1ccccc1 (stereo not drawn),inactive
15,O=C(C1=C[C@H](c2ccc(C(F)(F)F)cc2)C[C@H](OCCCCO)O1)N1CCOCC1,inactive
16,O=C(O)CCCN1C(=O)/C(=C\c2ccc(-c3nc4ccccc4s3)o2)SC1=S,inactive
17,O=c1c2ccccc2nc(COc2ccccc2)n1/N=C/c1cc([N+](=O)[O-])ccc1O,inactive
18,O=C(CCN1CCN(Cc2ccccc2)CC1)Nc1cccc(Br)c1,inactive
19,O=C(NC1CCCC1)c1cc2ccccc2o1,inactive
20,Cc1cc(/C=N/NC(=O)c2cccc([N+](=O)[O-])c2)c(C)n1-c1ccc(Cl)cc1Cl,inactive
21,CCN(CC)c1ncnc2sc3c(c12)CCC3,inactive
22,CC(=O)c1nn(-c2cccc(Br)c2)cc1C(=O)c1cccc2ccccc12,inactive

# Test system: not listed separately
# Assay: nonspecific flux increase, KCNQ1-free cells – parental CHO cells, counter-screen for KCNQ1 potentiator project (AID 493006;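 active = duplicate-averaged activation above buffer control mean plus 5 SD of those controls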;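 as to activation: fluorescence ratio of max minus min over baseline after K+ and Tl+ depolarization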)
# Conditions: parental CHO-K1 cells, FluxOR thallium flux, at 10 µM; hits give high values
# In short: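 Material: parental CHO-K1 cells, FluxOR dye-loaded; Also added: Potassium/thallium depolarization pulse; Schedule: overnight 37 °C plating, 90 min dye, 20 min dark compound; Signal: kinetic FluxOR fluorescence, 10 s baseline, 110 s after stimulus.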
Compound,outcome,activation
CCCc1nc2oc3c(NCCCN(C)C)ncnc3c2c2c1CCCC2,inactive,
COc1ccc(NS(=O)(=O)c2ccc3ccccc3c2)c2ncccc12,inactive,
CN(C)S(=O)(=O)N1CCC(CCCC2CCN(S(=O)(=O)N(C)C)CC2)CC1,,228% (active)
COc1cc(C2(c3ccc(O)c(OC)c3)C(=O)Nc3c(C)cc(Br)cc32)ccc1O,,168% (active)
CCCCCCCCCC[n+]1cccc2c3ccccc3ccc21,,245% (active)
Cc1nn(-c2cc(C(F)(F)F)ccc2Cl)c2nc(C(Cl)(Cl)Cl)[nH]c(=O)c12,,191% (active)
CN(C)CCCN(C(=O)CCc1ccccc1)c1nc2ccc(F)cc2s1,inactive,
Cc1ccc(C(=O)O)cc1N=Cc1cc(Br)cc(Br)c1O,,222% (active)
CC(C)NS(=O)(=O)c1ccc(NC(=O)C(C)Oc2ccc(C(=O)c3ccccc3)cc2)cc1 (stereo not drawn),inactive,
O=C1C=CC(=O)N1CCNc1ncc(C(F)(F)F)cc1Cl,inactive,
Cc1ccc2c(c1)C1CN(C)CCC1N2C(=S)NC(=O)c1ccc(Br)cc1 (stereo not drawn),,170% (active)
CCCCN(CC)CCCNC(=O)c1cc2cc3ccc(C)cc3nc2o1,inactive,
COc1cc(NC(=O)CSc2ncnc3sc4c(c23)CCC(C)C4)c(C(=O)O)cc1OC (stereo not drawn),,450% (active)
CN(CCCNC(=O)CCCOc1cc(=O)n(C)c2ccccc12)Cc1ccccc1,inactive,
Cc1cc(C)c2c(=O)n(CC(=O)Nc3cccc(Cl)c3C)sc2n1,inactive,
O=C(Nc1ccnn1C1CCN(Cc2cc3ccccc3[nH]2)CC1)C1CCOC1 (stereo not drawn),,163% (active)
O=C(O)CCCN1C(=O)/C(=C\c2ccc(-c3nc4ccccc4s3)o2)SC1=S,inactive,
CCN(CC)c1ncnc2sc3c(c12)CCC3,inactive,

# Molecular target: Potassium voltage-gated channel subfamily KQT member 1 (Homo sapiens) (UniProt P51787)
# Sequence (P51787 whole entry, looked up): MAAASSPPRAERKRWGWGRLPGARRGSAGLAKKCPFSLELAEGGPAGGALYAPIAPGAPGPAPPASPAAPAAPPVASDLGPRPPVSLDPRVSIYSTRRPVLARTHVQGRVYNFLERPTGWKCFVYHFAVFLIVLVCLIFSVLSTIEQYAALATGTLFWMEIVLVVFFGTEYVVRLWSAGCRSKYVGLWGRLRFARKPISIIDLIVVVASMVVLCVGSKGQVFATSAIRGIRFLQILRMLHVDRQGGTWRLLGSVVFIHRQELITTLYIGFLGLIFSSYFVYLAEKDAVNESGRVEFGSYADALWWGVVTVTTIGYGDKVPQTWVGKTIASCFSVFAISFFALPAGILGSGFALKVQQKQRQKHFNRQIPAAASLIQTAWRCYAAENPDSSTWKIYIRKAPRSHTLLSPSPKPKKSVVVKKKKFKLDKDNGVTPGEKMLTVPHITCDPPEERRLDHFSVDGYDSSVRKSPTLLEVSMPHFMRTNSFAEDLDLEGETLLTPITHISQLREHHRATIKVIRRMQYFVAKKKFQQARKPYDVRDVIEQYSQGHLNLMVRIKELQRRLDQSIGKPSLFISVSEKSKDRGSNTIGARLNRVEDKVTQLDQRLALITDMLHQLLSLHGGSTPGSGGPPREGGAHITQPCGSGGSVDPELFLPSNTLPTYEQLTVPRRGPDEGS
# Assay: enhancement of KCNQ1 channel thallium flux – FluxOR thallium flux, CHO cells, duplicates, confirmation (AID 493007;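 active = potentiation averaged over duplicate wells exceeding buffer-only control mean by more than 3 SD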;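 as to outcome: cells depolarized by a potassium plus thallium sulfate stimulus after compound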)
# Conditions: KCNQ1 cell line, FluxOR thallium flux fluorescence, at 10 µM; hits give high values, % of reference activator effect, buffer zero
# In short: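 System: KCNQ1-expressing CHO cell line; technique: kinetic thallium influx fluorescence with FluxOR dye, 10 s baseline, 110 s post-stimulus; timing: dye 90 min then compound 20 min, both at room temperature; controls: buffer-only wells as 0% and R-L3 activator as 100%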
Compound,outcome,potentiation
CCCc1nc2oc3c(NCCCN(C)C)ncnc3c2c2c1CCCC2,inactive,
COc1ccc(NS(=O)(=O)c2ccc3ccccc3c2)c2ncccc12,,49% (active)
CN(C)S(=O)(=O)N1CCC(CCCC2CCN(S(=O)(=O)N(C)C)CC2)CC1,,99.5% (active)
COc1cc(C2(c3ccc(O)c(OC)c3)C(=O)Nc3c(C)cc(Br)cc32)ccc1O,,36.5% (active)
CCCCCCCCCC[n+]1cccc2c3ccccc3ccc21,,64% (active)
Cc1nn(-c2cc(C(F)(F)F)ccc2Cl)c2nc(C(Cl)(Cl)Cl)[nH]c(=O)c12,,52.5% (active)
CN(C)CCCN(C(=O)CCc1ccccc1)c1nc2ccc(F)cc2s1,inactive,
Cc1ccc(C(=O)O)cc1N=Cc1cc(Br)cc(Br)c1O,,164% (active)
CC(C)NS(=O)(=O)c1ccc(NC(=O)C(C)Oc2ccc(C(=O)c3ccccc3)cc2)cc1 (stereo not drawn),inactive,
O=C1C=CC(=O)N1CCNc1ncc(C(F)(F)F)cc1Cl,,77.5% (active)
Cc1ccc2c(c1)C1CN(C)CCC1N2C(=S)NC(=O)c1ccc(Br)cc1 (stereo not drawn),,41% (active)
CCCCN(CC)CCCNC(=O)c1cc2cc3ccc(C)cc3nc2o1,inactive,
COc1cc(NC(=O)CSc2ncnc3sc4c(c23)CCC(C)C4)c(C(=O)O)cc1OC (stereo not drawn),,297% (active)
CN(CCCNC(=O)CCCOc1cc(=O)n(C)c2ccccc12)Cc1ccccc1,inactive,
Cc1cc(C)c2c(=O)n(CC(=O)Nc3cccc(Cl)c3C)sc2n1,inactive,
O=C(Nc1ccnn1C1CCN(Cc2cc3ccccc3[nH]2)CC1)C1CCOC1 (stereo not drawn),,53.5% (active)
O=C(O)CCCN1C(=O)/C(=C\c2ccc(-c3nc4ccccc4s3)o2)SC1=S,inactive,
CCN(CC)c1ncnc2sc3c(c12)CCC3,inactive,
